H69AR growth 86K – growth inhibitors of human H69AR lung tumor cells | viability, % at 10 µM | AID 598 | H69AR lung tumor viability, ATP luminescence, 72 h; hits give low values | actives 6% (n = 85,000);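 active means viability at or below 40%; inactive means viability above 40%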;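 further: multidrug resistant small cell line overexpressing MRP-1 efflux transporter; 100% = mean luminescence of untreated control wells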
ERa SRC1 pot – ER-alpha (human) coactivator binding potentiation; P03372; coactivator binding (% of control), % at 25.6 µM; actives 1.3% (n = 86,000); TR-FRET ERalpha-LBD/SRC-Cy5 coactivator binding, 2 h; 100 = basal binding, no effect; in the data active means activity above about 200%;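 further: binding measured in presence of low estradiol as agonist stimulus; 0% = peptide alone without receptor and 100% = receptor with peptide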
Fibroblast inh – blocks proliferation of human lung fibroblasts; LL 47 human lung fibroblast viability, ATP luminescence; hits give low values; viability, % at 10 µM; actives 1.1% (n = 85,000);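 active means viability at or below 50% in the single dose screen; inactive means viability above 50%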;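 further: compound exposure lasted 72 h before the ATP readout; 100% = median luminescence of untreated cell-only wells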
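Test system: LL 47 human lung fibroblasts / Quantity: 1,150 cells in each well / Medium: IMEM growth medium with 15% fetal bovine serum / Incubation: 72 h compound exposure at 37 °C after overnight plating / Detection: CellTiter-Glo luminescence measuring cellular ATP / Read-out: % viability versus median cells-only luminescence / Benchmarks: cell-only wells, no compound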
ERa SRC1 inh – blocks coactivator binding to human estrogen receptor alpha. inhibition, % at 25.6 µM. TR-FRET ER-alpha LBD / SRC-1 peptide, estradiol-bound. actives 1.7% (n = 86,000). P03372; in the data active means inhibition above about 50%;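 further: 0% = receptor plus peptide control and 100% = peptide only without receptor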
HUVEC prolif 384 – human endothelial cell proliferation inhibition; HUVEC proliferation, CellTiter-Glo luminescence, 72 h; hits give low values; viability, % at 10 µM (by protocol); actives 1.1% (n = 86,000); AID 648;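 active means viability at or below 30%; inactive means viability above 30%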;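 further: 100% = median luminescence of DMSO-only cell control wells on each plate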
ERb SRC1 inh – ER-beta (human) coactivator binding inhibition | TR-FRET ER-beta LBD / SRC1-Cy5 peptide binding; receptor agonist-loaded with 1 µM estradiol | inhibition, % at 25.6 µM | actives 1.3% (n = 86,000);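 active means compounds whose percent inhibition of the receptor-coactivator binding signal exceeds about 50% in the single-dose screen, limit read from the data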;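 further: 0% = receptor plus peptide wells without compound and 100% = peptide-only wells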
Target sequence (Q92731 whole entry, looked up, the tested form may be a part): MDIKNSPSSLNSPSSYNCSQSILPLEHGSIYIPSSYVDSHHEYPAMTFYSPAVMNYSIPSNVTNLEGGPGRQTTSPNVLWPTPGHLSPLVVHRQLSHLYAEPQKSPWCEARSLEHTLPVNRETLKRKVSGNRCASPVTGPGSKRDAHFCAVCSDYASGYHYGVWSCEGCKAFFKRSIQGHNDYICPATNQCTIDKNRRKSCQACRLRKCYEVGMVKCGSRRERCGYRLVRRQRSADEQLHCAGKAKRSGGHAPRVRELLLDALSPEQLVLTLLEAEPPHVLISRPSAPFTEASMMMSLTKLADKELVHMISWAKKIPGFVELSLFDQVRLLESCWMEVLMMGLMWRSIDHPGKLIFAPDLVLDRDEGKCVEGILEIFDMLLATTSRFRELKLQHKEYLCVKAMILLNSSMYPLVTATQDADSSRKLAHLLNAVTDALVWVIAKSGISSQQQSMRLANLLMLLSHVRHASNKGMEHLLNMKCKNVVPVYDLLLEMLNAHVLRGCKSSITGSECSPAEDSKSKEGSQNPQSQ
An asterisk follows results filed as active; · = not tested or not shown; [ ] = remark or other dose. A selection: hits, their analogues and other compounds. The true share with any hit is near 9.2%.

SMILES	H69AR growth 86K	ERa SRC1 pot	Fibroblast inh	ERa SRC1 inh	HUVEC prolif 384	ERb SRC1 inh
COc1ccc(C2/C(=C(\O)c3cccc(OC)c3)C(=O)C(=O)N2c2ccccn2)cc1 (configuration not stated)	89.4	108.3	98.7	-4.5	94.3	-7.8
Cc1cc(C)c(S(=O)(=O)n2ccc3ccccc32)c(C)c1	7.8*	99.1	97.8	-6.8	88.7	-5.8
N#Cc1cc2ccccc2nc1SCc1cccnc1	76.3	306.5*[fluorescence artefact?]	93.1	-3.1	95.2	-3.2
CCCCCCC(=O)N1CCN(c2cc3c(cc2F)c(=O)c(C(=O)O)cn3CC)CC1	27.0*	94.5	86.5	-5.8	91.9	-2.8
CCC1(C)N=C(c2ccc3c(c2)OCO3)CC(c2ccccc2O)N1 (configuration not stated)	2.1*	77.8	53.7	11.5	24.9*	-7.0
O=C(Nn1c(=O)[nH]c2ccccc2c1=O)c1ccco1	99.6	108.8	104.0	0.8	98.4	19.6
Cc1nc(N)sc1-c1nnc(SCC(=O)Nc2nccs2)n1C	90.7	98.4	92.4	7.6	83.9	0.4
C[C@]12CC[C@@H]3c4ccc(O)cc4[C@@H](O)C[C@H]3[C@@H]1CC[C@@H]2O	84.1	530.4*	95.4	-0.2	96.5	12.4
c1ccc(Nc2ncnc3c2oc2ccccc23)cc1	82.8	112.2	104.7	0.1	93.9	-2.4
O=C(Oc1ccnc2cc(Cl)ccc12)N1CCCCCC1	25.9*	84.5	87.6	3.9	113.8	5.3
Cc1ccc(C)c(N2CCN(C(=O)CNS(=O)(=O)c3cccs3)CC2)c1	98.2	94.3	94.2	-6.5	89.5	-4.3
COc1cccc(-c2nnn(CC(=O)Nc3ccc(C)cc3C)n2)c1OC	48.1	283.0*[fluorescence artefact?]	97.6	26.9	92.4	30.6
Cc1ccc(N2C(=O)c3ccc(C(=O)N4CCN(c5cccc(C)c5C)CC4)cc3C2=O)cc1	101.9	91.2	96.2	10.7	91.7	-7.5
CSc1nnc(-c2ccccc2)o1	98.0	135.5	100.7	-9.9	96.4	-7.4
O=C(Nc1ccc(N2CCOCC2)c(Cl)c1)c1ccc(Br)o1	20.0*	97.0	107.1	-1.1	80.8	-3.1
O=C1c2ccccc2C(=O)N1SC1CCCCC1	0.6*	31.1	62.5	25.5	76.2	15.9
COc1ccc(CCn2c(C)cc(C(=O)CSc3nnnn3-c3ccccc3)c2C)cc1OC	47.8	190.4	70.3	64.5*[fluorescence artefact?]	69.1	-30.4
C=CCN(CC=C)S(=O)(=O)c1ccc2nc(NC(=O)C(C)C)sc2c1	14.1*	86.6	50.8	0.9	26.4*	10.1
O=c1cc(Nc2ccc3c(c2)OCCO3)[nH]c(=O)n1C1CCCCC1	18.2*	99.3	64.4	-0.5	57.2	-3.2
CCCCCCC1CC(CSc2ncn[nH]2)OC1=O (configuration not stated)	95.1	110.4	93.9	-4.2	80.6	-0.9
Cc1cccc(N(CC(=O)NCC2CCCO2)C(=O)CCC(=O)Nc2cc(C)on2)c1 (configuration not stated)	93.8	122.4	106.5	0.3	97.4	2.8
COc1cc(-c2nnc3sc(-c4cccs4)nn23)cc(OC)c1OC	20.8*	164.9	54.0	26.4	80.4	24.4
c1cn(CCCNc2ncnc3sc4c(c23)CCC4)cn1	89.0	105.4	88.3	-10.4	90.5	-3.5
COCCCNc1ncnc2sc3c(c12)CCC(C)C3 (configuration not stated)	39.0*	104.7	89.4	-1.1	89.4	-3.9
COCCNC(=O)c1cc2c(=O)n3cccc(C)c3nc2n1C	26.9*	115.1	73.3	-9.5	51.5	-5.5
CCC(C)NC(=O)c1c(N)n(/N=C/c2cccnc2)c2nc3ccccc3nc12 (configuration not stated)	89.6	81.1	88.8	-2.8	3.4*	-3.6
COc1ccc(Oc2cn[nH]c2-c2ccc(O)cc2O)cc1	92.2	83.8	96.1	9.5	85.0	-4.6
Cc1cc(Nc2ccccc2)nn1C(=O)c1ccccc1	91.5	84.2	92.4	-3.7	108.8	7.4
